Experimental data from the EternaBench riboswitch data.

Test system: MS2 coat protein
Assay: apparent Kd, MS2 coat protein; higher = weaker binding; RNA-MaP array; FMN 200 µM where present
Summary of the method: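 In 100 mM Tris-HCl pH 7.5, 80 mM KCl, 4 mM MgCl2, BSA, DTT, yeast tRNA and Tween-20, SNAP-549-labelled MS2 coat protein was titrated from 0.7 or 1.5 nM, doubling to 3 µM, over designs transcribed by stalled E. coli RNA polymerase on Illumina sequencing-chip clusters. This was done first without ligand, then with ligand held constant. After green signal was normalised to red-channel RNA signal and control-cluster median Fmax, the apparent Kd was taken as the median of filtered per-cluster binding-curve fits.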

[1] = designed as: OFF switch for flavin mononucleotide, no ligand
[2] = ligand present: flavin mononucleotide, designed as: OFF switch for flavin mononucleotide
[3] = designed as: ON switch for flavin mononucleotide, no ligand
[4] = ligand present: flavin mononucleotide, designed as: ON switch for flavin mononucleotide

Sequence	apparent Kd [1] [nM]	apparent Kd [2] [nM]	apparent Kd [3] [nM]	apparent Kd [4] [nM]
UCUCGCUGGCGAGGAUAUCCUGUGCGGUUCCGGCUCGUGUCUGUUACAUGAGGAUCACCCAUGUGGGAGAAGGUGCCUGUGGCU	32.7	32.6	–	–
UCUGCUCGAGGAUAUACAUGAGGAUCACCCAUGUAUCCCAGAAGCAUGGCCUCAGGAUGUAGAAGGCGACGCUA	14.1	18.5	–	–
UCUUAUUGAGGAUAUACAUUAAUUUACAUGAGGAUCACCCAUGUUCUUCAAUGUAUAUAUGUAGAAGGCAGAAGAA	18.5	42	–	–
UCUUCACAUGAGGAUCACCCAUGUGAGGAUAUGGAUUCGCUGGCCGUAGCCAGUGGAUCCAGAAGGCGCAUGAU	23.8	25	–	–
UGAAAACAUGAGGAUCACCCAUGUAAAAACAUGGGAGGAUAUUGAAAAAAAAAAAAAAAACAAGAAGGCCCAAAAA	–	–	386	137
UGAACCAUGACAUGAGAUGACAUGAGGAUCACCCAUGUGUACAAGGAUAUGUUGGUCGACGAUCGGCAGAAGGUGUAAUGGGAU	58.9	196	–	–
UGAACUAUGUAGAAGGCCCACAUUAAUAUGUAGGGAGGAUAUACAUGAGGAUCACCCAUGUGAAGAGCAAGAGGAUUUAACAGA	23.9	106	–	–
UGAACUAUGUAGAAGGCCCAUAUUUAUAUUUAGGGAGGAUAUACAUGAGGAUCACCCAUGUAUAGAGCAAGUGGACUUGUCAGU	9.19	10.3	–	–
UGACGGCACACAGGAUAUAGUGCAGAAAGUGUACUAGAAGGGUGAGCACUCGUCCGGGCACAUGAGGAUCACCCAUGUCGUCGA	–	–	207	512
UGACGUAAAGAGAAGGGCUACUGGUUGAAACCUGCGGCCUCUGGAACAUGAGGAUCACCCAUGUAGCAGGAUAUCUUUGCAUCA	166	18.1	–	–
UGACUCGGAGGAUAUACAUGAGGAUCACCCAUGUUUGCCGGCCGCCGAGUAACCUGGUGUAGAAGGUCGAGUGU	20.4	18.9	–	–
UGAGAGUGAGGAUAUACGUCGCUGGUCCCGAUGGACGCAUGACAUGAGGAUCACCCAUGUAGAAGGCAUUUCCC	33.8	128	–	–
UGAGCCUCGUGAGGAUAUACAUGAGGAUCACCCAUGUAAUAAAGUGAACGGAGGAAACUCCGAAUGUAGAAGGCACGAGGCUCA	47.9	443	–	–
UGAGCUUGAGGAUAUACAUGAGGAUCACCCAUGUUGAGCUUGAGGAUCUUCGAGUUCGGUAGAAGGCGAGUUCG	16	33	–	–
UGAGUGCUGCGAGGAUAUACAUGAGGAUCACCCAUGUAAAUGUGUGAGGCUUUGCCUCACACAAUGUAGAAGGCGCAGUACUCU	14.5	17.2	–	–
UGAGUGUGAGGAUAUAUGGUAGGGAUGAAGGGAUAGAAUUAGUAGAAGGUACAUGAGGAUCACCCAUGUUAGGA	24.4	21.9	–	–
UGAUAACAUGUAGGAUAUCCAGCAUUGACCAUCGGAGAAGGACAUGAGGAUCACCCAUGUACCGAUACAAUGGGAUAACGGAAU	15.7	17.7	–	–
UGAUACAUGAGGAUCUCCCAUGACAUGAGGAUCACCCAUGUGCAGGAUAUACGUGUUAUAAUAUAGUAGAAGGGCAGUCUAUGU	133	199	–	–
UGAUACAUGAGGGUCUCCCAUGACAUGAGGAUCACCCAUGUGCAGGAUAUACGUGUGAUGAUAUAGUAGAAGGGCAGUCUAUGU	449	537	–	–
UGAUAGGACAGAGGAUAUACGGAUAGGAUCUACUAUCCUCCUUUAAUAACAUGAGGAUCACCCAUGUAGAAGGCUGUCCUAUCU	15.3	24.2	–	–
UGAUAGGACAGAGGAUAUACGGCUAGGAGAUACUAGCUACUAUUCCUCACAUGAGGAUCACCCAUGUAGAAGGCUGUCCUAUCU	16.9	148	–	–
UGAUAGGACAGAGGAUAUACGUGCUAGAGAUACUAGCAAAGUUUCUUGACAUGAGGAUCACCCAUGUAGAAGGCUGUCCUAUCU	5.74	12.3	–	–
UGAUAGGACAGAGGAUAUACGUGCUAGAGAUACUAGCUAAUAAUCCUUACAUGAGGAUCACCCAUGUAGAAGGCUGUCCUAUCU	19.5	45.5	–	–
UGAUAGGACAGAGGAUAUGCCGAUAGGCUCUACUAUCGAAGAAUCCUCACAUGAGGAUCACCCAUGUAGAAGGCUGUCCUAUCU	19.1	48	–	–
UGAUAGGACAGAGGAUAUGCUGAUAGGAUCUACUAUCGAAGAAUCCUCACAUGAGGAUCACCCAUGUAGAAGGCUGUCCUAUCU	12	143	–	–
UGAUCAAAUGUCAGGAUAUGCUGUUGUAAUCAACAGCAGAAGGGACAUGAGGAUCACCCAUGUCUUGUCGAUUU	12.9	37.3	–	–
UGAUCCCAUGUCAGGAUAUAGAGGCGGUAGCCUGGCUAGAAGGGACAUGAGGAUCACCCAUGUCGGUUCUUGCC	35.5	21.3	–	–
UGAUCGAGAGAUCUUAGAUUCUGGUAGGAUAUACAUUAUAAAAGCUUUACAUGAGGAUCACCCAUGUAGAAGGACUAGAGUCUA	–	7.92	–	–

Sequence	apparent Kd [1] [nM]	apparent Kd [2] [nM]	apparent Kd [3] [nM]	apparent Kd [4] [nM]
UGAUCUAUGUAGAAGGCCCAUAUCUAUAUUUAGGGAGGAUAUACAUGAGGAUCACCCAUGUAUAGAGCGGGUGGACCCGUCACU	74.1	185	–	–
UGAUCUUGUGUCAGGAUAUGCUGGUCUCCUCUCCAGCAGAAGGGACAUGAGGAUCACCCAUGUUCUCUCUUUUU	11	28.6	–	–
UGCAUGCUAGGAUAUACGAAACAUUAGGGUUCGUCGUAUGAACAUGAGGAUCACCCAUGUAGAAGGAGCGUGCU	18.4	34.3	–	–
UGCAUGCUAGGAUAUACGGGACAUUAGGGUUCGUCGUGUGGACAUGAGGAUCACCCAUGUAGAAGGAGCGUGCU	90	345	–	–
UGCCGUGUACAGAAGGGCGACAUGAGGAUCACCCAUGUCUCCUUGUUGGUCGUAGGAUAUGUACCGUGGCUCUCUACUGUGGGA	5.47	6.75	–	–
UGCGGAAGAGGAUAUACGUAGAACUAGGUUCAUGUAAAACUACAUGAGGAUCACCCAUGUAGAAGGCUUUCGCU	15.9	20.4	–	–
UGCGUACAAGCGGACAUGAGGAUCACCCAUGUAGUCUUAUGCGAGGAUAUCGGGAAGGAGGAUUCCGAGAAGGUGCGGUGAGCC	–	–	17.5	15.2
UGCGUGGUCACAGGAUAUGCAGGAUGAACUUUAGCAGAAGGGUGAUCAAUCAGCUCAAAACCACAUGAGGAUCACCCAUGUCUA	–	–	31.9	92.9
UGCUACGUUUCGUAGCAGUGUCAUCGAGAAGGCCCUGACAUGAGGAUCACCCAUGUUGUUACAUGGGAGGAUAUCGAUGAUACA	–	–	–	5.16
UGCUAGAAAGGAUAUACAUGAGGAUCACCCAUGUAACCCUAUAUGAGAGUUCCCGUUUGUAGAAGGUUCUCGUG	16.9	26.5	–	–
UGCUAGGAUGGGUCUAAUGGACCGCAGGAUAUGCUUGUACAUGAGGAUCACCCAUGUAACAUUGUGCAGAAGGGUGGAUCCACG	–	–	65.6	11.6
UGCUAGUCAGGAUAUACGAACAUGUCAAAAGACGUGAAGGGACAUGAGGAUCACCCAUGUAGAAGGGACUAGCU	38.4	129	–	–
UGCUGACAAGGAUAUACUCGGGAUGCUAGUCGCGCAGUUGCACAUGAGGAUCACCCAUGUAGAAGGUGUCAGUA	169	210	–	–
UGCUGGCAAGGAUAUACUCGGGAUGCUAGUCGCGCGGUUGCACAUGAGGAUCACCCAUGUAGAAGGUGUCUGUG	195	160	–	–
UGGACCGAGCUGUCGGUUGGCUGGCAGGAUAUGACAUGAGGAUCACCCAUGUGGGAUCUAAAUUGUCAGAAGGGCCGUUCUGGG	212	25.4	–	–
UGGUACAAGGGAGGAUAUGGGAAGAUACAUGAGGAUCACCCAUGUUUAAGAAUGCCGAGAGGCAACUAGAAGGCCCUAGUACCU	–	–	506	20.4
UGGUACAUCAUAGGAUAUCGUGUGUAAACAUGAGGAUCACCCAUGUCAUACGAGAGUAUGUCGAUCGAGAAGGAUGAUGUACCU	–	–	31.2	17.2
UGGUACAUGGGAGGAUAUCAUGUAGACACAUGAGGAUCACCCAUGUCGAUGGAGACAUCGGAGAUUGAGAAGGCCCAUGUACCU	–	–	226	8.3
UGGUACAUGGGAGGAUAUGGGAUGAUAACAUGAGGAUCACCCAUGUUAAAGAUGCCGAGAGGCAACUAGAAGGCCCAUGUACCU	–	–	281	62.4
UGGUACUAGGGAGGAUAUGGGAAGAUACAUGAGGAUCACCCAUGUUUAAGAACGCCGAGAGGCAACUAGAAGGCCCUAGUACCU	–	–	340	14.8
UGGUACUAGGGAGGAUAUGGGAAGAUACAUGAGGAUCACCCAUGUUUAAGAAUGCCGAGAGGCAACUAGAAGGCACUAGUACCU	–	–	1100	156
UGGUACUAGGGAGGAUAUGGGAAGAUACAUGAGGAUCACCCAUGUUUAAGAAUGCCGAGAGGCAACUAGAAGGCCCUAGUACCG	–	–	475	21.9
UGGUACUAGGGAGGAUAUGGGAAGAUACAUGAGGAUCACCCAUGUUUAAGAAUGCCGAGAGGCAACUAGAAGGCUCUAGUACCU	–	–	416	18.4
UGGUACUAGGGAGGAUAUGGGAAGAUACAUGAGGAUCACCCAUGUUUAAGAAUGCCGUGAGGCAACUAGAAGGCCCUAGUACCU	–	–	505	18.8
UGGUACUAGGGAGGAUAUGUGAAGAUACAUGAGGAUCACCCAUGUUUAAGAAUGCCGAGAGGCAACUAGAAGGCCCUAGUACCU	–	–	8.5	5.65
UGGUCCUAGGGAGGAUAUGGGAAGAUACAUGAGGAUCACCCAUGUUUAAGAAUGCCGAGAGGCAACUAGAAGGCCCUAGUACCU	–	–	439	20.6
UGGUGAAGUGUAGGAUAUGGAGAUGGGUUUUGGCCAGAAGGACAUGAGGAUCACCCAUGUGGUAGAGGGUUGGUGGUAGCUCGU	62.4	49.8	–	–
